This is an account of results in ChEMBL document CHEMBL1125797, “Synthesis, characterization and myocardial uptake of cationic bis(arene)technetium(I) complexes” (J Med Chem, 1991).

For data set [1], the system named is Rattus norvegicus. The data set is described as follows: Biodistribution of compound in rat lung after 5 min of administration. It is filed as ADME, organism-based. As to conditions: in vivo. The essentials: (§1)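 Female Sprague-Dawley rats (150–200 g) received the complex in normal saline (~12.5 μCi/mL) through a lateral tail vein at ~25 μCi/kg. Rats were killed by cervical dislocation 5 min after injection. Tissues were washed with saline, blotted, weighed and γ-counted to give percent injected dose/g tissue.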

In data set [2] the test system is Rattus norvegicus. Put plainly: Biodistribution of compound in rat heart after 5 min of administration. It is filed as ADME, organism-based. As to conditions: in vivo. The method in brief:
as §1

Data set [3] relates to Rattus norvegicus. The data set is described as follows: Biodistribution of compound in rat kidney after 5 min of administration. It is filed as ADME, organism-based. As to conditions: in vivo. The method in brief: as §1
Data set [4] deals with Rattus norvegicus. Put plainly: Biodistribution of compound in rat brain after 5 min of administration. It is filed as ADME, organism-based. The following applies: in vivo.
The nature of data set [5]: Plasma protein binding (human). In kind it is ADME, cell-free. The method in brief:
(§2)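 Test substance (0.02 mL) was added to 1.0 mL of heparinized fresh human plasma and incubated about 15 min. Duplicate samples were passed through Sephadex G-25 desalting columns by centrifugation. Eluate and gel were γ-counted for 1 min or to 1% σ error. % bound = net cpm eluate / net cpm (eluate + gel) × 100.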

The species entered for data set [6] is Rattus norvegicus. Put plainly: (§3) The compound was tested for the plasma binding in rat. It is filed as ADME, organism-based.
Data set [7] has as its system Rattus norvegicus. Put plainly: Biodistribution of compound in rat liver after 5 min of administration. The following applies: in vivo. In kind it is ADME, organism-based. The method in brief: as §1
The nature of data set [8]: (§4) Biodistribution of compound in rat muscle after 5 min of administration. In kind it is ADME, organism-based, Muscle tissue. The following applies: in vivo. The method in brief: as §1
Data set [9] deals with Rattus norvegicus. Put plainly: Biodistribution of compound in rat blood after 5 min of administration. In kind it is ADME, organism-based. As to conditions: in vivo. The method in brief: as §1
Data set [10] relates to Rattus norvegicus. The data set is described as §4. As to conditions: in vivo. It is filed as ADME, organism-based, Muscle tissue. The essentials: as §1
The species named for a further data set is Homo sapiens. Put plainly: The compound was tested for the plasma binding in human. It is filed as functional. The essentials: as §2
Data set [11] is filed under the species Rattus norvegicus. The description is as §3. It is filed as functional. The essentials: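 Plasma protein binding was measured in rat plasma samples collected during the rat biodistribution studies, after tail vein injection of the 99mTc complex in saline (~25 μCi/kg).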

On to “Bis(1,1,4,6-tetramethylindane)technetium”, for which the Dose/g in the data set with Rattus norvegicus [1] stood at 1.5%; in the data set on Rattus norvegicus [2], 3.4%; in the data set on Rattus norvegicus [3], 6.4%; with Rattus norvegicus [4] it was 0.04%; in the data set with Rattus norvegicus [7] it was 0.73%; in data set [8] it was 0.66%. The Dose/g with Rattus norvegicus [9] is 0.35%. Besides, the Plasma binding amounted to 94% in [5] and 75% in the data set listed under Rattus norvegicus [6].

As to “Bis(1,2,4,5-tetramethylbenzene)technetium”, the Dose/g in the data set on Rattus norvegicus [1] came to 1.3%; in the data set on Rattus norvegicus [2], 2.3%; in the data set with Rattus norvegicus [3] it was 9.8%; in the data set on Rattus norvegicus [4] it was 0.02%; in the data set with Rattus norvegicus [7] it was 0.9%; in [8], 0.72%. Also, in the data set on Rattus norvegicus [9], the Dose/g turned out to be 0.28%. Moreover, the Plasma binding in data set [5] is 42%; in the data set filed under Rattus norvegicus [6], 18%.

Take Bis(4,6-dimethylindane)technetium: the Dose/g with Rattus norvegicus [1] came out at 1.4%; with Rattus norvegicus [2], 3.6%; in the data set with Rattus norvegicus [3], 8.4%; in the data set on Rattus norvegicus [4] it was 0.03%; in the data set on Rattus norvegicus [7] it was 0.66%; in [8] it was 0.42%. Also, the Dose/g in the data set on Rattus norvegicus [9] worked out at 0.12%. The Plasma binding is 57% in [5] and 54% in the data set listed under Rattus norvegicus [6].

Turning to Bis(5-isopropyl-m-xylene)technetium, the Dose/g was found to be 1.3% in the data set with Rattus norvegicus [1]; 3.2% in the data set on Rattus norvegicus [2]; 6.5% in the data set with Rattus norvegicus [3]; 0.38% with Rattus norvegicus [7]; 0.7% with Rattus norvegicus [10]; 0.18% with Rattus norvegicus [9]. Besides, the Plasma binding came to 80% in data set [5] and 18% in the data set filed under Rattus norvegicus [6].

For “Bis(1,3,5-tri-tert-butylbenzene)technetium”, the Dose/g amounted to 1.3% with Rattus norvegicus [1]; 1% in the data set with Rattus norvegicus [2]; 8% in the data set on Rattus norvegicus [3]; 0.04% in the data set on Rattus norvegicus [4]; 2% with Rattus norvegicus [7]; 0.38% in [8]. The same substance displayed a Dose/g in the data set with Rattus norvegicus [9] of 0.49%. Moreover, the figures for the Plasma binding (in [5]; in the data set filed under Rattus norvegicus [6]) were 81% and 60%, respectively.

As to BIS(TRINDAN) TECHNETIUM, the Dose/g with Rattus norvegicus [1] is listed as 1%; in the data set on Rattus norvegicus [2], 1.5%; with Rattus norvegicus [3], 9.3%; in the data set on Rattus norvegicus [4], 0.02%; with Rattus norvegicus [7], 1%; in [8], 0.49%. Moreover, the Dose/g in the data set on Rattus norvegicus [9] is recorded as 0.09%. Moreover, the figures for the Plasma binding (in [5]; in the data set filed under Rattus norvegicus [6]) were 27% and 23%, respectively.

As for BIS(TOLUENE)TECHNETIUM, the PPB in the data set listed under Homo sapiens turned out to be 11%; in the data set filed under Rattus norvegicus [11], 8.9%.

Regarding Bis(1,4-diethylbenzene)technetium, the Dose/g amounted to 1.4% in the data set with Rattus norvegicus [1]; 3.8% with Rattus norvegicus [2]; 5.4% in the data set on Rattus norvegicus [3]; 0.03% in the data set on Rattus norvegicus [4]; 0.58% in the data set with Rattus norvegicus [7]; 0.66% in [8]. In addition, the Dose/g in the data set on Rattus norvegicus [9] was 0.13%. In addition, the Plasma binding is on record as 60% in data set [5] and 16% in the data set listed under Rattus norvegicus [6].

Bis(1,3-diethylbenzene)technetium: the Dose/g was 1.2% in the data set on Rattus norvegicus [1]; 2.8% in the data set with Rattus norvegicus [2]; 5.1% in the data set with Rattus norvegicus [3]; 0.03% with Rattus norvegicus [4]; 0.46% in the data set on Rattus norvegicus [7]; 0.64% in [8]. In the data set with Rattus norvegicus [9], the Dose/g is on record as 0.09%. Further, the Plasma binding in [5] turned out to be 64%; in the data set listed under Rattus norvegicus [6] it was 19%.

On to “Bis(1,2,3,5-tetramethylbenzene)technetium”, for which the PPB in the data set listed under Homo sapiens was found to be 36%; in the data set listed under Rattus norvegicus [11] it was 21%.

With “Bis(1,2,3,4-tetramethylbenzene)technetium”, the Dose/g in the data set on Rattus norvegicus [1] amounted to 1.1%; in the data set on Rattus norvegicus [2], 2.4%; with Rattus norvegicus [3], 8.2%; in the data set on Rattus norvegicus [7], 0.73%; in the data set with Rattus norvegicus [10], 0.66%; in the data set with Rattus norvegicus [9], 0.094%. In addition, the Plasma binding was found to be 46% in data set [5] and 22% in the data set filed under Rattus norvegicus [6].

Take “Bis(1,2,3,4,5,6,7,8-octahydroanthracene)technetium”: the Dose/g in the data set with Rattus norvegicus [1] was 0.9%; in the data set on Rattus norvegicus [2], 1.8%; with Rattus norvegicus [3] it was 9.1%; with Rattus norvegicus [4] it was 0.02%; with Rattus norvegicus [7] it was 0.79%; in [8] it was 0.48%. Further, the Dose/g with Rattus norvegicus [9] amounted to 0.16%. Also, the Plasma binding in data set [5] stood at 35%; in the data set filed under Rattus norvegicus [6] it was 32%.

Consider BIS(TETRAHYDROACENAPHTHENE) TECHNETIUM, for which the Dose/g worked out at 1.4% with Rattus norvegicus [1]; 4% in the data set on Rattus norvegicus [2]; 6% in the data set on Rattus norvegicus [3]; 0.45% in the data set on Rattus norvegicus [7]; 0.82% with Rattus norvegicus [10]; 0.23% with Rattus norvegicus [9]. Besides, the figures for the Plasma binding (in [5]; in the data set filed under Rattus norvegicus [6]) were 90% and 27%, respectively.

For the substance BIS(INDAN)TECHNETIUM, the Dose/g is 0.98% with Rattus norvegicus [1]; 1.1% in the data set on Rattus norvegicus [2]; 11% in the data set with Rattus norvegicus [3]; 1.7% in the data set on Rattus norvegicus [7]; 0.23% with Rattus norvegicus [10]; 0.077% in the data set with Rattus norvegicus [9]. The Plasma binding was 17% in data set [5] and 6.8% in the data set listed under Rattus norvegicus [6].

Regarding BIS(PENTAMETHYLBENZENE) TECHNETIUM, the Dose/g came out at 1.6% in the data set on Rattus norvegicus [1]; 3.5% in the data set on Rattus norvegicus [2]; 5.5% in the data set on Rattus norvegicus [3]; 0.02% in the data set with Rattus norvegicus [4]; 0.45% in the data set on Rattus norvegicus [7]; 0.66% in data set [8]. This substance also came in with a Dose/g with Rattus norvegicus [9] of 0.14%. Also, the values for the Plasma binding (in data set [5]; in the data set filed under Rattus norvegicus [6]) were 55% and 57%, respectively.

As to Bis(1,3,5-triethylbenzene)technetium, the Dose/g worked out at 1.1% with Rattus norvegicus [1]; 2.8% with Rattus norvegicus [2]; 7.3% in the data set on Rattus norvegicus [3]; 0.04% with Rattus norvegicus [4]; 1.4% with Rattus norvegicus [7]; 0.63% in data set [8]. The Dose/g in the data set on Rattus norvegicus [9] came out at 0.24%. In addition, the Plasma binding was found to be 83% in [5] and 48% in the data set listed under Rattus norvegicus [6].

For the substance BIS(DODECAHYDROTRIPHENYLENE) TECHNETIUM, the Dose/g in the data set on Rattus norvegicus [1] turned out to be 1%; with Rattus norvegicus [2], 2.6%; in the data set on Rattus norvegicus [3], 12%; with Rattus norvegicus [4] it was 0.02%; in the data set with Rattus norvegicus [7], 1%; in data set [8], 0.55%. Further, the Dose/g in the data set on Rattus norvegicus [9] is given as 0.16%. For the same substance, the Plasma binding in data set [5] is recorded as 84%; in the data set listed under Rattus norvegicus [6] it was 34%.

Consider “Bis(1-methyl-(2-propyl)benzene)technetium”, for which the Dose/g with Rattus norvegicus [1] was found to be 1.1%; in the data set with Rattus norvegicus [2], 2.5%; in the data set with Rattus norvegicus [3], 5%; in the data set on Rattus norvegicus [7], 0.42%; with Rattus norvegicus [10], 0.56%; with Rattus norvegicus [9] it was 0.16%. Also, the Plasma binding in data set [5] worked out at 75%; in the data set listed under Rattus norvegicus [6] it was 27%.

With “Bis(1,2,3,4-tetrahydronaphthalene)technetium”, the Dose/g stood at 1% with Rattus norvegicus [1]; 2.6% in the data set on Rattus norvegicus [2]; 9.1% with Rattus norvegicus [3]; 0.65% with Rattus norvegicus [7]; 0.51% in the data set on Rattus norvegicus [10]; 0.24% in the data set on Rattus norvegicus [9]. Further, the figures for the Plasma binding (in [5]; in the data set filed under Rattus norvegicus [6]) were 51% and 5.8%, respectively.

Take Bis(1,2-diethylbenzene)technetium: the Dose/g is 1.3% in the data set on Rattus norvegicus [1]; 3% with Rattus norvegicus [2]; 7.8% in the data set with Rattus norvegicus [3]; 0.03% in the data set on Rattus norvegicus [4]; 0.62% in the data set with Rattus norvegicus [7]; 0.58% in data set [8]. In the data set on Rattus norvegicus [9], this substance yielded a Dose/g of 0.1%. The Plasma binding was 84% in [5] and 21% in the data set filed under Rattus norvegicus [6].

On to BIS(HEXAETHYLBENZENE) TECHNETIUM, for which the Dose/g in the data set on Rattus norvegicus [1] is reported as 5.7%; with Rattus norvegicus [2], 1.3%; with Rattus norvegicus [3], 10%; in the data set on Rattus norvegicus [4] it was 0.06%; with Rattus norvegicus [7] it was 8.4%; in data set [8], 0.33%. Moreover, the Dose/g in the data set on Rattus norvegicus [9] is reported as 0.4%. Besides, the Plasma binding in data set [5] worked out at 84%; in the data set listed under Rattus norvegicus [6], 50%.

For the substance Bis(toluene)technetium, the PPB in the data set filed under Homo sapiens was determined as 11%; in the data set listed under Rattus norvegicus [11], 8.9%.

Consider BIS(HEXAMETHYLBENZENE)TECHNETIUM, for which the Dose/g in the data set with Rattus norvegicus [1] stood at 1.2%; in the data set with Rattus norvegicus [2], 3%; with Rattus norvegicus [3] it was 6.2%; with Rattus norvegicus [4], 0.03%; in the data set with Rattus norvegicus [7] it was 0.79%; in [8], 0.55%. The substance further displayed a Dose/g in the data set with Rattus norvegicus [9] of 0.16%. Further, the results for the Plasma binding (in [5]; in the data set filed under Rattus norvegicus [6]) were 72% and 57%, respectively.

On to “Bis(1,1,4,6,7-pentamethylindane)technetium”, for which the Dose/g with Rattus norvegicus [1] came out at 2.5%; with Rattus norvegicus [2] it was 3.3%; with Rattus norvegicus [3], 5%; with Rattus norvegicus [4] it was 0.06%; in the data set on Rattus norvegicus [7] it was 1.2%; in data set [8], 0.56%. Moreover, the Dose/g with Rattus norvegicus [9] was found to be 0.49%. Further, the Plasma binding turned out to be 95% in [5] and 81% in the data set listed under Rattus norvegicus [6].
